Measured values as given in ChEMBL document CHEMBL4689842, “EUbOPEN Chemogenomics Library wave 1” (2021).

What was measured:
Assay type in all cases: toxicity, cell-based
U2OS [1] = assay: Multiplex assay against U2OS; conditions: human
Summary of the method: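 Live cells carried four stains from seeding: Hoechst33342, BioTracker Green Microtubule Cytoskeleton Dye, MitoTracker Red and Annexin V Alexa Fluor 680. They were imaged on a CQ1 microscope at 37°C and 5% CO2 after compound addition. Using CellPathfinder machine-learning gating, cells were split into Hoechst high-intensity objects or normal cells, normal cells into healthy, pyknosed or fragmented nuclei, and pyknosed cells into mitotic or apoptotic; tubulin, mitochondrial-mass and membrane-permeability phenotypes are per cents of healthy-nucleus cells.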

HEK-293T = assay: Incucyte cell viability with HEK293T; conditions: human, 10 µM, compound concentration 10 uM; note: filed as whole numbers so only -1 and 0 and 1 occur
U2OS [2] = assay: Incucyte cell viability with U2OS; conditions: human, 10 µM, compound concentration 10 uM; note: filed as whole numbers so only -1 and 0 and 1 occur
[3] = 24 h, 10 µM, compound concentration 10 uM, replicate 1
[4] = 24 h, 10 µM, compound concentration 10 uM, replicate 2
[5] = 48 h, 1 µM, compound concentration 1 uM, replicate 1
[6] = 48 h, 1 µM, compound concentration 1 uM, replicate 2
[7] = 48 h, 10 µM, compound concentration 10 uM, replicate 1
[8] = 48 h, 10 µM, compound concentration 10 uM, replicate 2
[9] = 6 h, replicate number 2, timepoint 6 hours
[10] = 12 h, replicate number 1, timepoint 12 hours
[11] = 18 h, replicate number 1, timepoint 18 hours
[12] = 24 h, replicate number 1, timepoint 24 hours

With `Nc1nc2c(c(N3CCNCC3)n1)CCC1=C2[C@@H]2CCCC[C@@H]2O1` the “Population Mitotic Cells (%)” value (U2OS [1]; [3]) was 59%, the “Population Normal (%)” value (U2OS [1]; [3]) was 85% and the “Population Pyknosed Nuclei (%)” value (U2OS [1]; [3]) was 43%. For the same molecule, the “Population Tubulin-Different-Phenotype (%)” value (U2OS [1]; [3]) was 75%, the “Total Cell Count” value (U2OS [1]; [3]) was 140 and the “Population Apoptotic (%)” value (U2OS [1]; [4]) was 33%. The “Population Fragmented Nuclei (%)” value (U2OS [1]; [4]) was 8%, the “Population Healthy Nuclei (%)” value (U2OS [1]; [4]) was 46% and the “Population Hoechst High Intensity Objects (%)” value (U2OS [1]; [4]) was 2%. The “Population Membrane Permeable-Phenotype (%)” value (U2OS [1]; [4]) was 22%, the “Population Mitochondria Different-Phenotype (%)” value (U2OS [1]; [4]) was 79% and the “Population Mitotic Cells (%)” value (U2OS [1]; [4]) was 66%. The “Population Normal (%)” value (U2OS [1]; [4]) was 97%, the “Population Pyknosed Nuclei (%)” value (U2OS [1]; [4]) was 45% and the “Population Tubulin-Different-Phenotype (%)” value (U2OS [1]; [4]) was 69%. For the same molecule, the “Total Cell Count” value (U2OS [1]; [4]) was 109, the “Population Apoptotic (%)” value (U2OS [1]; [5]) was 31% and the “Population Fragmented Nuclei (%)” value (U2OS [1]; [5]) was 8%. For the same molecule, the “Population Healthy Nuclei (%)” value (U2OS [1]; [5]) was 78%, the “Population Hoechst High Intensity Objects (%)” value (U2OS [1]; [5]) was 5% and the “Population Membrane Permeable-Phenotype (%)” value (U2OS [1]; [5]) was 3%. The “Population Mitochondria Different-Phenotype (%)” value (U2OS [1]; [5]) was 5%, the “Population Mitotic Cells (%)” value (U2OS [1]; [5]) was 68% and the “Population Normal (%)” value (U2OS [1]; [5]) was 94%. For the same molecule, the “Population Pyknosed Nuclei (%)” value (U2OS [1]; [5]) was 13%, the “Population Tubulin-Different-Phenotype (%)” value (U2OS [1]; [5]) was 5% and the “Total Cell Count” value (U2OS [1]; [5]) was 299. The “Population Apoptotic (%)” value (U2OS [1]; [6]) was 40%, the “Population Fragmented Nuclei (%)” value (U2OS [1]; [6]) was 19% and the “Population Healthy Nuclei (%)” value (U2OS [1]; [6]) was 65%. For the same molecule, the “Population Hoechst High Intensity Objects (%)” value (U2OS [1]; [6]) was 9%, the “Population Membrane Permeable-Phenotype (%)” value (U2OS [1]; [6]) was 4% and the “Population Mitochondria Different-Phenotype (%)” value (U2OS [1]; [6]) was 17%. For the same molecule, the “Population Mitotic Cells (%)” value (U2OS [1]; [6]) was 60%, the “Population Normal (%)” value (U2OS [1]; [6]) was 90% and the “Population Pyknosed Nuclei (%)” value (U2OS [1]; [6]) was 14%. For the same molecule, the “Population Tubulin-Different-Phenotype (%)” value (U2OS [1]; [6]) was 13%, the “Total Cell Count” value (U2OS [1]; [6]) was 113 and the “Population Apoptotic (%)” value (U2OS [1]; [7]) was 62%. For the same molecule, the “Population Fragmented Nuclei (%)” value (U2OS [1]; [7]) was 19%, the “Population Healthy Nuclei (%)” value (U2OS [1]; [7]) was 32% and the “Population Hoechst High Intensity Objects (%)” value (U2OS [1]; [7]) was 18%. For the same molecule, the “Population Membrane Permeable-Phenotype (%)” value (U2OS [1]; [7]) was 8%, the “Population Mitochondria Different-Phenotype (%)” value (U2OS [1]; [7]) was 76% and the “Population Mitotic Cells (%)” value (U2OS [1]; [7]) was 37%. The “Population Normal (%)” value (U2OS [1]; [7]) was 81%, the “Population Pyknosed Nuclei (%)” value (U2OS [1]; [7]) was 48% and the “Population Tubulin-Different-Phenotype (%)” value (U2OS [1]; [7]) was 63%. The “Total Cell Count” value (U2OS [1]; [7]) was 175, the “Population Apoptotic (%)” value (U2OS [1]; [8]) was 48% and the “Population Fragmented Nuclei (%)” value (U2OS [1]; [8]) was 9%. The “Population Healthy Nuclei (%)” value (U2OS [1]; [8]) was 40%, the “Population Hoechst High Intensity Objects (%)” value (U2OS [1]; [8]) was 12% and the “Population Membrane Permeable-Phenotype (%)” value (U2OS [1]; [8]) was 21%. The “Population Mitochondria Different-Phenotype (%)” value (U2OS [1]; [8]) was 78%, the “Population Mitotic Cells (%)” value (U2OS [1]; [8]) was 51% and the “Population Normal (%)” value (U2OS [1]; [8]) was 87%. For the same molecule, the “Population Pyknosed Nuclei (%)” value (U2OS [1]; [8]) was 50%, the “Population Tubulin-Different-Phenotype (%)” value (U2OS [1]; [8]) was 53% and the “Total Cell Count” value (U2OS [1]; [8]) was 133. For the same molecule, the “Growth Rate” value (HEK-293T; 0 h, replicate number 1, timepoint 0 hours) was 0, the “Growth Rate” value (HEK-293T; 6 h, replicate number 1, timepoint 6 hours) was 1 and the “Growth Rate” value (HEK-293T; [9]) was 0. The “Growth Rate” value (HEK-293T; [10]) was 1, the “Growth Rate” value (HEK-293T; 12 h, replicate number 2, timepoint 12 hours) was 0 and the “Growth Rate” value (HEK-293T; [11]) was 0. The “Growth Rate” value (HEK-293T; [12]) was 0, the “Growth Rate” value (U2OS [2]; 0 h, replicate number 2, timepoint 0 hours) was 0 and the “Growth Rate” value (U2OS [2]; [9]) was 1. For the same molecule, the “Growth Rate” value (U2OS [2]; [10]) was 1, the “Growth Rate” value (U2OS [2]; [11]) was 1 and the “Growth Rate” value (U2OS [2]; [12]) was 1.
